Measured values gathered from unrelated publications.
Protocols differ between the studies behind these lines.

SMILES	technique	matrix	time	pH	temperature	notes	solubility
Cc1cc(Nc2cccc(Cl)c2)n2nc(C(C)(F)F)nc2n1	nephelometry	aqueous buffer		pH 6.5			77 to 150 µM
CCc1nc2ccc(Cl)cn2c1C(=O)NCc1ccc(N2CCC(c3ccc(OC(F)(F)F)cc3)CC2)cc1		PBS					61 µM
CC(=O)N[C@@H](CC(N)=O)C(=O)N[C@@H](CCCNC(=N)N)C(=O)N[C@@H](CC(C)C)C(=O)N[C@H]1CSSC[C@@H](C(=O)N[C@H](C(N)=O)[C@@H](C)O)NC(=O)[C@H](CCCNC(=N)N)NC(=O)[C@H](Cc2c[nH]cn2)NC(=O)[C@H](C)NC(=O)CNC(=O)[C@H](Cc2c[nH]c3ccccc23)NC(=O)[C@H](CC(=O)O)NC(=O)[C@H](CCC(N)=O)NC(=O)[C@H](Cc2c[nH]c3ccccc23)NC(=O)[C@H](C(C)C)NC1=O		PBS		pH 7.4			1050 µg/mL
CN1CCN(C(=O)C2CCN(c3nccc4[nH]c(-c5ccc(F)c(F)c5)nc34)CC2)CC1	shake flask	aqueous buffer		pH 6.5			> 200 µM
CSC[C@H]1O[C@@H](n2cnc3c(N)ncnc32)[C@H](O)[C@@H]1O		PBS					110 µM
CCOc1ccc2cc(-c3nn(CC4CC4)c(N)c3C(N)=O)ccc2n1		PBS		pH 6.5	25 °C		10.9 µM
COc1ccc(Nc2nc(NCc3ccccc3)c3ccccc3n2)cc1F		aqueous buffer		pH 7.4			0.08 µg/mL
CC(C)[C@@H]1CC[C@@H](C)CC1=O		PBS	48 h	pH 7.4	25 °C		3000 µM
Brc1ccccc1CNc1nc(NCc2ccccc2)c2ccccc2n1		aqueous buffer		pH 5			0.21 µg/mL
CCCOc1ccc2cc(-c3nn(C(C)(C)C)c(N)c3C(N)=O)cnc2c1		PBS		pH 6.5	25 °C		12.7 µM
NC(=O)c1ccc(N(Cc2ccc(C3CCCCC3)cn2)C(=O)[C@H]2CCN2S(=O)(=O)c2c(F)c(F)c(F)c(F)c2F)cc1O		simulated gastric fluid					107 µg/mL
Cl.NC1CCN(c2nc3cc(Cl)ccc3n2Cc2ccccc2)CC1	shake flask	aqueous buffer	20 h	pH 6.5	25 °C		> 150 µM
c1ccc(CNc2nc(N3CCOc4ccccc43)nc3ccccc23)cc1		aqueous buffer		pH 5			25.2 µg/mL
Cc1cc(Nc2ccc(S(F)(F)(F)(F)F)cc2)n2nc(C(F)(F)F)nc2n1	nephelometry	aqueous buffer		pH 6.5			30 to 60 µM
COc1ccc(N2CCN(CCCNC(=O)Cn3c(=O)c4cccn4c4c(C)ccnc43)CC2)cc1		aqueous buffer		pH 7.4			12.4 µg/mL
O=C(Nc1cc(F)c(F)c(F)c1)c1ccc(F)c(S(=O)(=O)NCc2cccc(B(O)O)c2)c1		aqueous buffer		pH 7.4			427 µg/mL
Brc1cccc(Nc2nc(NCc3ccccc3)c3ccccc3n2)c1		aqueous buffer		pH 6.2			0.01 µg/mL
Cn1c(-c2nc3cc(C(=O)N4CCCC(N)C4)ccc3n2C)cc2ccccc21 (stereo not shown)		aqueous buffer					> 350 µM
CC(C)Cc1ccc(C(C)C(=O)O)cc1 (stereo not shown)		PBS		pH 7.4			4580 µg/mL
[Cl-].c1ccc2nc(Cn3c[n+](Cc4ccc5ccccc5n4)c4ccccc43)ccc2c1		water					> 500 µg/mL
CC[C@H](C)[C@H](NC(=O)[C@H](Cc1ccccc1)NC(=O)[C@H](Cc1ccc(O)cc1)NC(=O)[C@@H]1CCCN1C(=O)[C@@H](N)Cc1ccc(O)cc1)C(=O)N1CCC[C@H]1C(=O)N[C@@H](CC(C)C)C(=O)NCC(=O)NCC(=O)NCC(=O)N[C@@H](CCC(=O)O)C(=O)N[C@H](C(=O)N[C@@H](CC(N)=O)C(=O)N[C@@H](CC(C)C)[C@@H](O)CC(=O)N[C@H](C(=O)N[C@@H](C)C(=O)N[C@@H](CCC(=O)O)C(=O)N1CCC[C@@H]1C(=O)N[C@@H](CCCCNC(=O)CCC(=O)O[C@H]1CC[C@@]2(C)C(=CC[C@H]3[C@@H]4CC[C@H]([C@H](C)CCCC(C)C)[C@@]4(C)CC[C@@H]32)C1)C(N)=O)C(C)C)C(C)C		aqueous buffer		pH 6.5			< 1 µg/mL
COC(=O)C1=C(C)NC(C)=C(C(=O)OCCN(C)Cc2ccccc2)C1c1cccc([N+](=O)[O-])c1 (stereo not shown)		FaSSIF	24 h	pH 7.4	37 °C		227 µg/mL
CCC(C)n1ncn(-c2ccc(N3CCN(c4ccc(OCC5COC(Cn6cncn6)(c6ccc(Cl)cc6Cl)O5)cc4)CC3)cc2)c1=O (stereo not shown)		aqueous buffer		pH 6			2.5 µg/mL
Cc1ccc(-c2ccccc2C(=O)Nc2c(C)cccc2C(=O)O)cc1	shake flask	aqueous buffer	24 h	pH 6.5	25 °C		175 µM
CCOc1ccc2cc(-c3nn(C(C)(C)C)c(N)c3C(N)=O)cnc2c1		PBS		pH 6.5	25 °C		26 µM
COc1c(Cl)cccc1Nc1nc(NCc2ccccc2)c2ccccc2n1		aqueous buffer		pH 5			0.5 µg/mL
Cc1cc(Nc2ccc(C(F)(F)F)cc2)n2nc(C(C)(F)F)nc2n1	nephelometry	aqueous buffer		pH 6.5			70 to 140 µM
CN1CCN([C@H]2CC[C@@H](Nc3nccc4[nH]c(-c5cc(F)cc(F)c5)nc34)CC2)CC1	shake flask	aqueous buffer		pH 6.5			> 200 µM

SMILES	technique	matrix	time	pH	temperature	notes	solubility
COc1cccc(OC)c1-c1nc(C(=O)N[C@@H](CC(C)C)C(=O)O)cn1-c1ccnc2cc(Cl)ccc12		aqueous buffer		pH 7.4			> 52 µg/mL
O=C(CCCCCCC(=O)Nc1ccccc1)NO		simulated gastric fluid	48 h	pH 2	25 °C	acidic	160 µg/mL
CCCCOC(=O)c1ccc(N)cc1		PBS		pH 7.4			226 µg/mL
COc1cccc(OC)c1-c1cc(C(=O)N[C@@H](CC(C)C)C(=O)O)nn1-c1ccnc2cc(Cl)ccc12		aqueous buffer		pH 7.4			> 155 µg/mL
CCOc1ccc2cc(-c3nn(C(C)C)c(N)c3C(N)=O)ccc2n1		PBS		pH 6.5	25 °C		> 100 µM
COc1cccc2c(NCc3ccccc3)nc(NCc3ccccc3)nc12		aqueous buffer		pH 5			3.2 µg/mL
COc1ccccc1C(=O)Nc1cccc(NC(=O)c2cccc(C)c2)c1		aqueous buffer		pH 7.4			0.47 µM
Clc1ccc2c(c1)nc(C1CCNCC1)n2Cc1ccccc1	shake flask	aqueous buffer	20 h	pH 6.5	25 °C		125 µM
Cc1nccn1CC1CCc2c(c3ccccc3n2C)C1=O (stereo not shown)		PBS	24 h	pH 7.4	25 °C		93 µM
CCc1ccccc1-n1nc(C)c(C(=O)Nc2ccc3ccccc3n2)c1C	HPLC	PBS	6 h	pH 7.4			5.9 µg/mL
Cc1c(F)cccc1NC(=O)Nc1ccc(Cl)c(S(=O)(=O)[C@H]2CCCNC2)c1O		aqueous buffer	4 h	pH 10			68 µg/mL
N=C(N)N1CC=C(c2coc(C(=O)Nc3ccc(C4=CCN(C(=N)N)CC4)c(F)c3)c2)CC1	shake flask	aqueous buffer		pH 7.4			58 µg/mL
Clc1ccc2c(c1)nc(NCc1ccccn1)n2Cc1ccccc1	shake flask	aqueous buffer	20 h	pH 6.5	25 °C		15 µM
CN(C)C1CN(Cc2ccc(NC(=O)c3ccc(OCCCl)c([N+](=O)[O-])c3)cc2C(F)(F)F)C1	HPLC	water	1 h				< 5 µg/mL
Cl.Clc1ccc2c(nc(N3CCNCC3)n2Cc2ccccc2)c1Cl	shake flask	aqueous buffer	20 h	pH 6.5	25 °C		70 µM
Cc1cc(Nc2ccc(S(F)(F)(F)(F)F)cc2)n2nc(C(C)(F)F)nc2n1	nephelometry	aqueous buffer		pH 6.5			30 to 60 µM
CCOc1ccc2cc(-c3nn(C4CCCCCC4)c(N)c3C(N)=O)cnc2c1		PBS		pH 6.5	25 °C		8.5 µM
Brc1cccc2c(NCc3ccccc3)nc(NCc3ccccc3)nc12		aqueous buffer		pH 6.2			0.13 µg/mL
O=C(c1ccccn1)N(Cc1cccs1)C1(C(=O)NC2CCCCC2)CCCCC1		aqueous buffer		pH 5			5.7 µg/mL
CC(C)c1cccc2c(-c3ccccc3)cc(-c3ccc(-c4ccc(C(=O)O)cc4)[nH]3)nc12		PBS		pH 7.4			71.6 µM
CCCn1nc(C(=O)N2CCCCC2)c2c1CCC(NCc1ccc(N3CCCCC3)cc1)C2 (stereo not shown)		PBS	16 h	pH 7.4			463 µM
Fc1ccc(-c2nc3c(C4CCNCC4)nccc3[nH]2)cc1F	shake flask	aqueous buffer		pH 6.5			> 200 µM
O=C(Nc1ccc(S(=O)(=O)N2CCC(Cl)CC2)cc1)c1ccc([N+](=O)[O-])o1		PBS		pH 7.4			9.4 µM
CC(C)CC(=O)N1CCC[C@H](COc2cccc3c2C(N)=NS(=O)(=O)[N-]3)C1.[Na+]		water					235000 µM
COc1cc(OC)cc(N(CCNC(C)C)c2ccc3ncc(-c4cnn(C)c4)nc3c2)c1		aqueous buffer		pH 7.65			150 µg/mL
Cc1c(F)cccc1Nc1nc(NCc2ccccc2)c2ccccc2n1		aqueous buffer		pH 7.4			< 0.01 µg/mL
CN1CCN(CC2CCN(c3nccc4[nH]c(-c5cccc(OC(F)(F)F)c5)nc34)CC2)CC1	shake flask	aqueous buffer		pH 6.5			> 200 µM
